Calls of active or inactive are those of the source. The calls are words filed in the database; no cut-off is given here.
Columns and labels:
PC-3 [1] = assay: Cell cycle arrest in human PC3 cells assessed as accumulation at S phase at 0.16 uM after 72 hrs by propidium iodide staining-based flow cytometric analysis (reference value: 36.46%); format: functional
Method in brief: (§1)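 Concentrations used were 0, 0.3, 0.6 and 1.2 μM in HepG2 and 0, 0.16, 0.31 and 1.25 μM in PC-3, with untreated cells as control, for 72 h. Cells were trypsinized, washed in PBS, fixed in cold ethanol at 4 °C overnight, then incubated 30 min in PBS containing RNase A and propidium iodide. DNA content was read by flow cytometry to give phase distribution.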

PC-3 [2] = assay: Induction of apoptosis in human PC3 cells assessed as late apoptotic cells at 0.16 uM after 72 hrs by Annexin V-APC/7-AAD or propidium iodide staining-based flow cytometric analysis (reference value: 4.74%); format: functional
PC-3 [3] = assay: Induction of apoptosis in human PC3 cells assessed as reduction in mitochondrial membrane potential after 48 hrs by JC-1 staining-based flow cytometric analysis; format: functional, cell-based
Method in brief: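 After overnight culture, PC-3 cells were treated in triplicate with 0, 0.16, 0.31 or 1.25 μM, or vehicle, for 48 h. They were then loaded with JC-1, and the proportion with depolarized mitochondrial membrane potential was counted by flow cytometry.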

L02 [4] = assay: Induction of apoptosis in human LO2 cells assessed as late apoptotic cells at 1.25 uM after 72 hrs by Annexin V-FITC/7-AAD or propidium iodide staining-based flow cytometric analysis (reference value: 0.11%); format: cell-based; settings: l02, 72 h
PC-3 [5] = assay: Induction of apoptosis in human PC3 cells after 72 hrs by Annexin V-APC/7-AAD or propidium iodide staining-based flow cytometric analysis; format: functional, cell-based
PC-3 [6] = assay: Induction of apoptosis in human PC3 cells assessed as rupture of cell membrane at 0.16 to 1.25 uM after 48 hrs by Hoechst 33258 staining-based fluorescent microscopic analysis; format: functional
Method in brief: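 PC-3 cells grown on sterile cover slips were exposed to 0, 0.16, 0.31 or 1.25 μM, or vehicle, for 48 h. Then fixed with 4% paraformaldehyde for 10 min, washed twice in PBS, stained with Hoechst 33258 for 5 min and washed again. Nuclei imaged at 350 nm excitation and 460 nm emission.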

[7] = Induction of apoptosis in human LO2 cells assessed as viable cells at 1.25 uM after 72 hrs by Annexin V-FITC/7-AAD or propidium iodide staining-based flow cytometric analysis (reference value: 94.26%); format: cell-based, L02; settings: read-out: Activity
PC-3 [8] = assay: Induction of apoptosis in human PC3 cells assessed as early apoptotic cells at 0.16 uM after 72 hrs by Annexin V-APC/7-AAD or propidium iodide staining-based flow cytometric analysis (reference value: 4.09%); format: functional
PC-3 [9] = assay: Induction of apoptosis in human PC3 cells assessed as late apoptotic cells at 0.31 uM after 72 hrs by Annexin V-APC/7-AAD or propidium iodide staining-based flow cytometric analysis (reference value: 4.74%); format: functional
L02 [10] = assay: Induction of apoptosis in human LO2 cells assessed as necrotic cells at 1.25 uM after 72 hrs by Annexin V-FITC/7-AAD or propidium iodide staining-based flow cytometric analysis (reference value: 1.99%); format: cell-based; settings: l02, 72 h
PC-3 [11] = assay: Induction of apoptosis in human PC3 cells assessed as early apoptotic cells at 1.25 uM after 72 hrs by Annexin V-APC/7-AAD or propidium iodide staining-based flow cytometric analysis (reference value: 4.09%); format: functional
PC-3 [12] = assay: Cell cycle arrest in human PC3 cells assessed as accumulation at S phase at 1.25 uM after 72 hrs by propidium iodide staining-based flow cytometric analysis (reference value: 36.46%); format: functional; method in brief: as §1
HepG2 [13] = assay: Induction of apoptosis in human HepG2 cells assessed as reduction in c-IAP1 expression levels at 2 uM after 24 hrs by membrane-based sandwich immunoassay; format: functional, cell-based
Method in brief: (§2)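 HepG2 cells exposed to 2 μM for 24 h. Proteins extracted per kit protocol. Relative levels of 35 apoptosis-related proteins measured on a human apoptosis antibody array.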

HepG2 [14] = assay: Induction of apoptosis in human HepG2 cells assessed as early apoptotic cells at 0.6 uM after 72 hrs by Annexin V-APC/7-AAD or propidium iodide staining-based flow cytometric analysis (reference value: 1.87%); format: functional
HepG2 [15] = assay: Induction of apoptosis in human HepG2 cells assessed as reduction in survivin expression levels at 2 uM after 24 hrs by membrane-based sandwich immunoassay; format: functional, cell-based; method in brief: as §2
L02 [16] = assay: Induction of apoptosis in human LO2 cells assessed as late apoptotic cells at 1.2 uM after 72 hrs by Annexin V-FITC/7-AAD or propidium iodide staining-based flow cytometric analysis (reference value: 0.11%); format: cell-based; settings: l02, 72 h
HepG2 [17] = assay: Induction of apoptosis in human HepG2 cells assessed as reduction in mitochondrial membrane potential after 48 hrs by JC-1 staining-based flow cytometric analysis; format: functional, cell-based
Method in brief: (§3)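 HepG2 cells cultured overnight, then incubated in triplicate with 0, 0.3, 0.6 or 1.2 μM, or vehicle, for 48 h. Stained with the cationic dye JC-1. Flow cytometry gave the percentage of cells with healthy versus collapsed mitochondrial membrane potential.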

[18] = Induction of apoptosis in human LO2 cells assessed as viable cells at 1.2 uM after 72 hrs by Annexin V-FITC/7-AAD or propidium iodide staining-based flow cytometric analysis (reference value: 94.26%); format: cell-based, L02; settings: read-out: Activity
HepG2 [19] = assay: Induction of apoptosis in human HepG2 cells assessed as reduction in HO-2 expression levels at 2 uM after 24 hrs by membrane-based sandwich immunoassay; format: functional, cell-based
Method in brief: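 HepG2 cells treated at 2 μM for 24 h; protein extracts prepared per the kit protocol. Relative levels of 35 apoptosis-related proteins measured with a human apoptosis antibody array.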

HepG2 [20] = assay: Induction of apoptosis in human HepG2 cells assessed as early apoptotic cells at 1.2 uM after 72 hrs by Annexin V-APC/7-AAD or propidium iodide staining-based flow cytometric analysis (reference value: 1.87%); format: functional
HepG2 [21] = assay: Induction of apoptosis in human HepG2 cells assessed as chromatin condensation at 0.3 to 0.6 uM after 48 hrs by Hoechst 33258 staining-based fluorescent microscopic analysis; format: functional, cell-based
Method in brief: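 HepG2 cells grown on coverslips were treated for 48 h at 0.3, 0.6 or 1.2 μM, then fixed in 4% paraformaldehyde for 10 min. After PBS washes, cells were stained with Hoechst 33258 for 5 min and washed again. Nuclear morphology was examined by fluorescence imaging at 350 nm excitation and 460 nm emission.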

HepG2 [22] = assay: Induction of apoptosis in human HepG2 cells assessed as late apoptotic cells at 0.6 uM after 72 hrs by Annexin V-APC/7-AAD or propidium iodide staining-based flow cytometric analysis (reference value: 4.14%); format: functional
HepG2 [23] = assay: Induction of apoptosis in human HepG2 cells assessed as reduction in mitochondrial membrane potential at 0.6 uM after 48 hrs by JC-1 staining-based flow cytometric analysis (reference value: 1.6%); format: functional; design: scale not given: the % may be the effect or the level left; method in brief: as §3
HepG2 [24] = assay: Induction of apoptosis in human HepG2 cells assessed as early apoptotic cells at 0.3 uM after 72 hrs by Annexin V-APC/7-AAD or propidium iodide staining-based flow cytometric analysis (reference value: 1.87%); format: functional
HepG2 [25] = assay: Induction of apoptosis in human HepG2 cells assessed as late apoptotic cells at 0.3 uM after 72 hrs by Annexin V-APC/7-AAD or propidium iodide staining-based flow cytometric analysis (reference value: 4.14%); format: functional

COc1ccc(-c2cc(=O)c3c(O)c(OC)c(O[C@@H]4O[C@H](C(=O)NCCOc5no[n+]([O-])c5S(=O)(=O)c5ccccc5)[C@@H](O)[C@H](O)[C@H]4O)cc3o2)cc1
Activity (PC-3 [1]): 38.34% | Activity (PC-3 [2]): 12.75% | Activity (PC-3 [3]): Dose-dependent effect | Activity (L02 [4]): 2.95% | Activity (PC-3 [5]): Dose-dependent effect | Activity (PC-3 [6]): Active | viability at 72 h, 1.25 µM [7]: 78.4% | Activity (PC-3 [8]): 3.71% | Activity (PC-3 [9]): 22.46% | Activity (L02 [10]): 1.32% | Activity (PC-3 [11]): 14.91% | Activity (PC-3 [12]): 50.41%

O=C(NCCCOc1no[n+]([O-])c1S(=O)(=O)c1ccccc1)[C@H]1O[C@@H](Oc2cc3oc(-c4ccc(OCc5ccccc5)cc4)cc(=O)c3c(O)c2OCc2ccccc2)[C@H](O)[C@@H](O)[C@@H]1O
Activity (HepG2 [13]): Active | Activity (HepG2 [14]): 13.13% | Activity (HepG2 [15]): Active | Activity (L02 [16]): 2.76% | Activity (HepG2 [17]): Dose-dependent effect | viability at 72 h, 1.2 µM [18]: 81.5% | Activity (HepG2 [19]): Active | Activity (HepG2 [20]): 13.46% | Activity (HepG2 [21]): Active | Activity (HepG2 [22]): 19.97% | Activity (HepG2 [23]): 31.12% | Activity (HepG2 [24]): 3.04% | Activity (HepG2 [25]): 13.5%

Reference: ChEMBL document CHEMBL4052629, “Scutellarin derivatives as apoptosis inducers: Design, synthesis and biological evaluation” (Eur J Med Chem, 2017)
